Key:
[1] = The ratio of Kinetic constant K cat / Ki of Dopamine Beta-hydroxylase inhibitor.
Method in brief: (§1)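 Bovine adrenal DBH, purified to homogeneity. Aliquots withdrawn at timed intervals and diluted into assay medium with 1 mM tyramine. Residual activity measured as octopamine formed, by reverse-phase HPLC with fluorescence detection. KI and kcat from Kitz–Wilson plot of t1/2 versus 1/I; kcat/KI calculated.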

[2] = molecular target: T1, Dopamine beta-hydroxylase (Bos taurus) (UniProt P15101); experiment: Compound was determined for the kinetic constant against Dopamine beta hydroxylase purified from beef adrenals, catalytic constant (kcat); method in brief: as §1
T1 sequence (whole entry): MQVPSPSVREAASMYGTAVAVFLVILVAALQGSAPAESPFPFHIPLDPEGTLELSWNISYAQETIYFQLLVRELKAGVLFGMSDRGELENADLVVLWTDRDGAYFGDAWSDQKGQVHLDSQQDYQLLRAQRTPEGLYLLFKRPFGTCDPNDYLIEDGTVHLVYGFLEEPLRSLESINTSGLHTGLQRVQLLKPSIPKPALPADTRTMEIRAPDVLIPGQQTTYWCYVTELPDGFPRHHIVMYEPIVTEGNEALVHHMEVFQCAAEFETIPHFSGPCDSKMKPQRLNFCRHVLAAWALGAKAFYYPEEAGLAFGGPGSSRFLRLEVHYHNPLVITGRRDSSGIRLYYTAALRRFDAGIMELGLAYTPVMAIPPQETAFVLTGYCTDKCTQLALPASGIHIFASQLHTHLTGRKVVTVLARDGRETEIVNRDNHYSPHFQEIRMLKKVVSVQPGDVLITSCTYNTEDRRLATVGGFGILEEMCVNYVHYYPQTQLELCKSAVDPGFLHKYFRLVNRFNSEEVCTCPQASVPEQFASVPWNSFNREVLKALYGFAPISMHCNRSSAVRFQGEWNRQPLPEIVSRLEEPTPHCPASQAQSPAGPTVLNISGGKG

[3] = molecular target: T2, Dopamine beta-hydroxylase (Bos taurus, UniProt P15101); experiment: Compound was determined for the kinetic constant against Dopamine beta hydroxylase purified from beef adrenals, inhibitory constant (Ki); method in brief: as §1
T2 sequence (P15101 whole entry): T1 sequence (whole entry)

Rattus norvegicus [4] = experiment: Compound was evaluated for the antihypertensive activity against DBH in conscious spontaneously hypertensive rats at the 30 doses (mg/Kg i.p.) after 3hr.; format: functional
Method in brief: (§2)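 Conscious spontaneously hypertensive rats received a single intraperitoneal dose; the paper's dose levels were 10, 30 and 100 mg/kg. Mean arterial blood pressure was monitored. Values are the maximal change in mmHg and the duration of the response in h. Groups were n = 4–6, reported as mean ± SD.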

Rattus norvegicus [5] = experiment: Compound was evaluated for the antihypertensive activity against DBH in conscious spontaneously hypertensive rats at the 100 doses (mg/Kg ip) after 79h.; format: functional
Method in brief: (§3)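 Conscious spontaneously hypertensive rats dosed intraperitoneally at 10, 30 or 100 mg/kg, n = 4–6 per group. Read-out is maximal change in mean arterial blood pressure (mmHg, mean ± SD), with duration of response in hours.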

Rattus norvegicus [6] = experiment: Compound was evaluated for the antihypertensive activity against DBH in conscious spontaneously hypertensive rats at the 10 doses (mg/Kg ip) after 1h.; format: functional; method in brief: as §3
Rattus norvegicus [7] = experiment: Compound was evaluated for the antihypertensive activity against DBH in conscious spontaneously hypertensive rats at the 30 doses (mg/Kg ip) after 30h.; format: functional; method in brief: as §3
Rattus norvegicus [8] = experiment: Compound was evaluated for the antihypertensive activity against DBH in conscious spontaneously hypertensive rats at the 30 doses (mg/Kg ip) after 43h.; format: functional; method in brief: as §3
Rattus norvegicus [9] = experiment: Compound was evaluated for the antihypertensive activity against DBH in conscious spontaneously hypertensive rats at the 100 doses (mg/Kg ip) after 70h.; format: functional; method in brief: as §3
Rattus norvegicus [10] = experiment: Compound was evaluated for the antihypertensive activity against DBH in conscious spontaneously hypertensive rats at the 30 doses (mg/Kg ip) after >1h. (MBP= mean arterial blood pressure); format: functional, Artery; method in brief: as §3
Rattus norvegicus [11] = experiment: Compound was evaluated for the antihypertensive activity against DBH in conscious spontaneously hypertensive rats at the 100 doses (mg/Kg ip). (MBP= mean arterial blood pressure)
Rattus norvegicus [12] = experiment: Compound was evaluated for the antihypertensive activity against DBH in conscious spontaneously hypertensive rats at the 30 doses (mg/Kg ip) after 9 hr (MBP= mean arterial blood pressure); format: functional, Artery; method in brief: as §2
Rattus norvegicus [13] = experiment: Compound was evaluated for the antihypertensive activity against DBH in conscious spontaneously hypertensive rats at the 30 doses (mg/Kg ip) after 6h.; format: functional; method in brief: as §3
Rattus norvegicus [14] = experiment: Compound was evaluated for the antihypertensive activity against DBH in conscious spontaneously hypertensive rats at the 100 doses (mg/Kg ip) after 3h.; format: functional; method in brief: as §3
Rattus norvegicus [15] = experiment: Compound was evaluated for the antihypertensive activity against DBH in conscious spontaneously hypertensive rats at the 100 doses (mg/Kg ip) after 2 hr.; format: functional; method in brief: as §3
Rattus norvegicus [16] = experiment: Compound was evaluated for the antihypertensive activity against DBH in conscious spontaneously hypertensive rats at the 30 doses (mg/Kg ip) after 1h.; format: functional; method in brief: as §3

SMILES | k cat/Ki [1] | k cat [2] | Ki [3] | also measured
C=C(CN)c1ccccc1 | 0.05 M⁻¹ s⁻¹ | 0.04 -1/min | 13000 µM | –
NCC#Cc1ccccc1 | 55.5 M⁻¹ s⁻¹ | 0.07 -1/min | 21 µM | Max MBP (Rattus norvegicus [4]): -13 mmHg
CC#Cc1ccccc1 | 0.1 M⁻¹ s⁻¹ | 0.06 -1/min | 20000 µM | –
C=C(CN)c1ccco1 | 5.28 M⁻¹ s⁻¹ | 0.13 -1/min | 410 µM | Max MBP (Rattus norvegicus [5]): -69 mmHg; Max MBP (Rattus norvegicus [6]): -10 mmHg; Max MBP (Rattus norvegicus [7]): -26 mmHg
C=C(CN)c1cccs1 | 59 M⁻¹ s⁻¹ | 0.124 -1/min | 35 µM | Max MBP (Rattus norvegicus [8]): -36 mmHg; Max MBP (Rattus norvegicus [6]): -19 mmHg; Max MBP (Rattus norvegicus [9]): -34 mmHg
C=C(CNC)c1cccs1 | 0.733 M⁻¹ s⁻¹ | 0.00163 s⁻¹ | 2150 µM | Max MBP (Rattus norvegicus [10]): -23 mmHg; Max MBP (Rattus norvegicus [11]): -16 mmHg
C=C(c1cccs1)C(C)N (stereo unspecified) | 2.68 M⁻¹ s⁻¹ | 0.000967 s⁻¹ | 360 µM | Max MBP (Rattus norvegicus [12]): -16 mmHg
C=C(CN)c1ccoc1 | 5.57 M⁻¹ s⁻¹ | 0.077 -1/min | 230 µM | Max MBP (Rattus norvegicus [13]): -20 mmHg; Max MBP (Rattus norvegicus [14]): -21 mmHg
C=C(CN)c1ccsc1 | 4.28 M⁻¹ s⁻¹ | 0.147 -1/min | 570 µM | Max MBP (Rattus norvegicus [15]): -54 mmHg; Max MBP (Rattus norvegicus [16]): -18 mmHg
